Experimental data as given in ChEMBL document CHEMBL3616437, “Thiazole compounds with activity against Cryptococcus gattii and Cryptococcus neoformans in vitro” (Eur J Med Chem, 2015).
Converted amounts (≈) assume the structure as drawn.

Tests used:
Cryptococcus neoformans [1] = assay: Antifungal activity against Cryptococcus neoformans ATCC 24067 after 48 to 72 hrs by broth microdilution method; format: functional
Procedure, shortened: (§1)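 CLSI M27-A3 broth microdilution. Isolates subcultured twice on SDA, 48 h at 35°C. Saline suspension adjusted to 70% transmittance at 530 nm, then diluted to 1-5 x10^3 cells/mL in RPMI with L-glutamine, 0.165 M MOPS, pH 7.0. Compounds in DMSO, tested at […]. 35°C for 48-72 h. MIC read visually as the lowest concentration giving an optically clear well.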

Vero = assay: Cytotoxicity against African green monkey Vero cells assessed as cell viability measured after 48 hrs by MTT assay; format: cell-based; details: Chlorocebus sabaeus
Procedure, shortened: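 VERO cells in D-MEM with 5% FBS, used up to 20 passages. Seeded 1 x 10^4 cells/well, pre-incubated 24 h at 37°C. Exposed 48 h at 37°C, 5% CO2, to eight nonserial dilutions from 100 to 0.0128 µM, with 0.5% DMSO control. MTT reduction read-out, corrected for background and blank. IC50 reported as median with 95% CI. Triplicate, two independent experiments.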

[2] = Cytotoxicity against C57BL/6 mouse peritoneal macrophages assessed as cell viability measured after 48 hrs by MTT assay; format: cell-based; details: C57BL/6, Peritoneal macrophage cell
Procedure, shortened: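 Thioglycollate-elicited peritoneal macrophages from male C57BL/6 mice, 6–8 weeks old, in RPMI with 10% FBS. Seeded 1 x 10^5 cells/well, pre-incubated 24 h at 37°C. Exposed 48 h at 37°C, 5% CO2, to eight nonserial dilutions from 100 to 0.0128 µM, with 0.5% DMSO control. MTT read-out, % inhibition versus DMSO control. IC50 reported as median with 95% CI. Triplicate, two independent experiments.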

[3] = Selectivity index, ratio of IC50 for African green monkey Vero cells to MIC for Cryptococcus neoformans ATCC 24067; format: toxicity, cell-based
[4] = Selectivity index, ratio of IC50 for C57BL/6 mouse peritoneal macrophages to MIC for Cryptococcus neoformans ATCC 24067
Procedure, shortened: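 SI = IC50/MIC. Thioglycollate-elicited peritoneal macrophages from C57BL/6 mice are seeded at 1 x 10^5/well. They are exposed for 48 h at 37°C to eight concentrations from 100 to 0.0128 µM. Viability read by MTT versus 0.5% DMSO control, triplicate in two experiments.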

[5] = tested on: Cryptococcus bacillisporus; assay: Antifungal activity against Cryptococcus gattii ATCC 32608 after 48 to 72 hrs by broth microdilution method; format: functional
Procedure, shortened: (§2)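 CLSI M27-A3 broth microdilution in RPMI with L-glutamine, buffered to pH 7.0 with 0.165 M MOPS. Colonies grown twice on SDA, 48 h at 35°C. Inoculum set to 70% transmittance at 530 nm, then diluted to 1-5 x10^3 cells/mL. Test agents dissolved in DMSO, serially diluted, tested at 0.1 to 62.5 µM. Plates held at 35°C for 48-72 h. MIC is the lowest concentration giving an optically clear well, read visually against drug-free growth controls.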

[6] = tested on: Cryptococcus gattii species complex; assay: Antifungal activity against Cryptococcus gattii 23/10993 after 48 to 72 hrs by broth microdilution method; format: functional, Cryptococcus bacillisporus; procedure, shortened: as §2
Cryptococcus neoformans [7] = assay: Ratio of compound MIC for Cryptococcus neoformans VM-MCMMPI in presence of fluconazole to compound MIC for Cryptococcus neoformans VM-MCMMPI in absence of fluconazole by checkerboard microtiter test; format: functional
Procedure, shortened: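 Checkerboard microdilution: eight two-fold dilutions of test compound (0.11 to 15.6 µM) crossed with amphotericin B (0.025 to 3.9 µM, in DMSO) or fluconazole (0.48 to 62.5 µM, in water). Inoculum per CLSI M27-A3 in RPMI-MOPS pH 7.0, 1-5 x10^3 cells/mL. Growth 48 to 72 h. Effective MIC is the combination concentration giving complete inhibition. FICs derived from MICs in combination versus alone.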

[8] = tested on: Cryptococcus gattii species complex; assay: Antifungal activity against Cryptococcus gattii L28/02 after 48 to 72 hrs by broth microdilution method; format: functional, Cryptococcus bacillisporus; procedure, shortened: as §2
[9] = tested on: Cryptococcus gattii species complex; assay: Antifungal activity against Cryptococcus gattii 547/OTTI-97-PI-10 after 48 to 72 hrs by broth microdilution method; format: functional, Cryptococcus bacillisporus; procedure, shortened: as §2
[10] = tested on: Cryptococcus gattii species complex; assay: Antifungal activity against Cryptococcus gattii 135L/03 after 48 to 72 hrs by broth microdilution method; format: functional, Cryptococcus bacillisporus; procedure, shortened: as §2
[11] = tested on: Cryptococcus gattii species complex; assay: Antifungal activity against Cryptococcus gattii 196L/03 after 48 to 72 hrs by broth microdilution method; format: functional, Cryptococcus bacillisporus; procedure, shortened: as §2
[12] = tested on: Cryptococcus gattii species complex; assay: Antifungal activity against Cryptococcus gattii L27/01 after 48 to 72 hrs by broth microdilution method; format: functional, Cryptococcus bacillisporus; procedure, shortened: as §2
[13] = tested on: Cryptococcus gattii species complex; assay: Antifungal activity against Cryptococcus gattii ICB181 after 48 to 72 hrs by broth microdilution method; format: functional, Cryptococcus bacillisporus; procedure, shortened: as §2
[14] = tested on: Cryptococcus gattii species complex; assay: Antifungal activity against Cryptococcus gattii L24/01 after 48 to 72 hrs by broth microdilution method; format: functional, Cryptococcus bacillisporus; procedure, shortened: as §2
[15] = tested on: Cryptococcus gattii species complex; assay: Antifungal activity against Cryptococcus gattii LMM818 after 48 to 72 hrs by broth microdilution method; format: functional, Cryptococcus bacillisporus; procedure, shortened: as §2
[16] = tested on: Cryptococcus gattii species complex; assay: Antifungal activity against Cryptococcus gattii 1913ER after 48 to 72 hrs by broth microdilution method; format: functional, Cryptococcus bacillisporus; procedure, shortened: as §2
Cryptococcus neoformans [17] = assay: Antifungal activity against Cryptococcus neoformans ATCC 28957 after 48 to 72 hrs by broth microdilution method; format: functional; procedure, shortened: as §1
Cryptococcus neoformans [18] = assay: Antifungal activity against Cryptococcus neoformans ATCC 62066 after 48 to 72 hrs by broth microdilution method; format: functional
Cryptococcus neoformans [19] = assay: Antifungal activity against Cryptococcus neoformans CN31 after 48 to 72 hrs by broth microdilution method; format: functional; procedure, shortened: as §1
Cryptococcus neoformans [20] = assay: Antifungal activity against Cryptococcus neoformans 96806 after 48 to 72 hrs by broth microdilution method; format: functional; procedure, shortened: as §1
Cryptococcus neoformans [21] = assay: Antifungal activity against Cryptococcus neoformans 5396 after 48 to 72 hrs by broth microdilution method; format: functional; procedure, shortened: as §1
Cryptococcus neoformans [22] = assay: Antifungal activity against Cryptococcus neoformans LMM820 after 48 to 72 hrs by broth microdilution method; format: functional; procedure, shortened: as §1
Cryptococcus neoformans [23] = assay: Antifungal activity against Cryptococcus neoformans F10 after 48 to 72 hrs by broth microdilution method; format: functional; procedure, shortened: as §1
Cryptococcus neoformans [24] = assay: Antifungal activity against Cryptococcus neoformans 28JF after 48 to 72 hrs by broth microdilution method; format: functional; procedure, shortened: as §1
Cryptococcus neoformans [25] = assay: Antifungal activity against Cryptococcus neoformans VM-MCMMPI after 48 to 72 hrs by broth microdilution method; format: functional; procedure, shortened: as §1
Cryptococcus neoformans [26] = assay: Antifungal activity against Cryptococcus neoformans 27JF after 48 to 72 hrs by broth microdilution method; format: functional; procedure, shortened: as §1
Cryptococcus neoformans [27] = assay: Antifungal activity against Cryptococcus neoformans WP after 48 to 72 hrs by broth microdilution method; format: functional; procedure, shortened: as §1

For `c1ccc(-c2csc(NN=C3CCCC3)n2)cc1`, the MIC (Cryptococcus neoformans [1]) was 1.9 µM (≈ 0.489 µg/mL), the IC50 (Vero) was > 100 µM and the IC50 [2] was > 100 µM. It also gave a selectivity ratio [3] of 29, a Ratio [4] of 29 and an MFC [5] of 3.9 µM (≈ 1 µg/mL). For the same compound, the MIC [5] was 2.2 µM (≈ 0.566 µg/mL), the MFC [6] was 3.9 µM (≈ 1 µg/mL) and the MIC [6] was 2.9 µM (≈ 0.746 µg/mL). The “fractional inhibitory concentration index (FICI)” value (Cryptococcus neoformans [7]) was 4.21, the MFC [8] was 3.9 µM (≈ 1 µg/mL) and the MIC [8] was 2.7 µM (≈ 0.695 µg/mL). It also gave an MFC [9] of 7.8 µM (≈ 2.01 µg/mL), an MIC [9] of 1.9 µM (≈ 0.489 µg/mL) and an MFC [10] of 3.9 µM (≈ 1 µg/mL). It also gave an MIC [10] of 3.1 µM (≈ 0.798 µg/mL), an MFC [11] of 7.8 µM (≈ 2.01 µg/mL) and an MIC [11] of 2.2 µM (≈ 0.566 µg/mL). It also gave an MFC [12] of 1.9 µM (≈ 0.489 µg/mL), an MIC [12] of 1.5 µM (≈ 0.386 µg/mL) and an MFC [13] of 1.9 µM (≈ 0.489 µg/mL). It also gave an MIC [13] of 1 µM (≈ 0.257 µg/mL), an MFC [14] of 7.8 µM (≈ 2.01 µg/mL) and an MIC [14] of 1.7 µM (≈ 0.438 µg/mL). It also gave an MFC [15] of 3.9 µM (≈ 1 µg/mL), an MIC [15] of 3.4 µM (≈ 0.875 µg/mL) and an MFC [16] of 7.8 µM (≈ 2.01 µg/mL). It also gave an MIC [16] of 1 µM (≈ 0.257 µg/mL), an MFC (Cryptococcus neoformans [17]) of 7.8 µM (≈ 2.01 µg/mL) and an MIC (Cryptococcus neoformans [17]) of 2.2 µM (≈ 0.566 µg/mL). The MFC (Cryptococcus neoformans [18]) was 3.9 µM (≈ 1 µg/mL), the MIC (Cryptococcus neoformans [18]) was 1.2 µM (≈ 0.309 µg/mL) and the MFC (Cryptococcus neoformans [19]) was 1.9 µM (≈ 0.489 µg/mL). It also gave an MIC (Cryptococcus neoformans [19]) of 1.9 µM (≈ 0.489 µg/mL), an MFC (Cryptococcus neoformans [20]) of 7.8 µM (≈ 2.01 µg/mL) and an MIC (Cryptococcus neoformans [20]) of 1.9 µM (≈ 0.489 µg/mL). The MFC (Cryptococcus neoformans [21]) was 0.9 µM (≈ 0.232 µg/mL), the MIC (Cryptococcus neoformans [21]) was 1.2 µM (≈ 0.309 µg/mL) and the MFC (Cryptococcus neoformans [22]) was 3.9 µM (≈ 1 µg/mL). For the same compound, the MIC (Cryptococcus neoformans [22]) was 2.2 µM (≈ 0.566 µg/mL), the MFC (Cryptococcus neoformans [23]) was 7.8 µM (≈ 2.01 µg/mL) and the MIC (Cryptococcus neoformans [23]) was 2.2 µM (≈ 0.566 µg/mL). For the same compound, the MFC (Cryptococcus neoformans [24]) was 1.9 µM (≈ 0.489 µg/mL), the MIC (Cryptococcus neoformans [24]) was 2.6 µM (≈ 0.669 µg/mL) and the MFC (Cryptococcus neoformans [25]) was 7.8 µM (≈ 2.01 µg/mL). For the same compound, the MIC (Cryptococcus neoformans [25]) was 1.6 µM (≈ 0.412 µg/mL), the MFC (Cryptococcus neoformans [26]) was 7.8 µM (≈ 2.01 µg/mL) and the MIC (Cryptococcus neoformans [26]) was 3.2 µM (≈ 0.824 µg/mL). It also gave an MFC (Cryptococcus neoformans [27]) of 3.9 µM (≈ 1 µg/mL) and an MIC (Cryptococcus neoformans [27]) of 3.2 µM (≈ 0.824 µg/mL).
